Measurements from different studies.
Each line is one published result; the experiments were not run side by side.
Method: competition with immobilised ligand
RPS6KA5 N-terminal kinase domain: Ribosomal protein S6 kinase alpha-5, N-terminal kinase domain (RPS6KA5, Homo sapiens, UniProt O75582)
RPS6KA5 C-terminal kinase domain: Ribosomal protein S6 kinase alpha-5, C-terminal kinase domain (RPS6KA5, Homo sapiens, UniProt O75582)

SMILES | target | test | conditions | remaining binding
c1cnn2ncc(-c3ccnc(N4CCC45COC5)n3)c2c1 | RPS6KA5 N-terminal kinase domain | binding | 1 µM | 100%
c1cncc(-c2cccc(Nc3nccc(NC4CCCCC4)n3)c2)c1 | RPS6KA5 N-terminal kinase domain | binding | 10 µM | 100%
Cc1cnc(Nc2ccc(C(=O)N3CCC(N4CCCC4)CC3)cc2)nc1-c1cc2ccccc2s1 | RPS6KA5 N-terminal kinase domain | binding | 1 µM | 100%
CCN1CCN(Cc2ccc(C(=O)Nc3ccc(C)c(Oc4ccc5c(c4)CC(=O)N5)c3)cc2C(F)(F)F)CC1 | RPS6KA5 N-terminal kinase domain | binding | 1 µM | 100%
O=C(O)[C@@H]1[C@@H](Cn2nnc3ccccc3c2=O)CC[C@H]1C(=O)c1ccc(OCCC2CCOCC2)cc1 | RPS6KA5 C-terminal kinase domain | cell-free assay | 1 µM | 100%
C=CC(=O)N1CCC(C(=O)NCC(=O)N2CCN(c3nc(-c4cnc(N)nc4C(F)F)nc(N4CCOCC4)n3)CC2)CC1 | RPS6KA5 N-terminal kinase domain | binding | 1 µM | 100%
O=C(NCC1CCOCC1)c1n[nH]cc1NC(=O)c1c(F)cccc1F | RPS6KA5 N-terminal kinase domain | binding | 1 µM | 79%
Cc1noc([C@H]2C[C@@H](c3ccc(C(F)(F)F)cc3)CN(C(=O)N3CCS(=O)(=O)C3)C2)n1 | RPS6KA5 C-terminal kinase domain | cell-free assay | 1 µM | 100%
O=C(NCCCN1CCOCC1)c1ccc(Nc2ncc(Cl)c(-c3ccc(Cl)s3)n2)cc1 | RPS6KA5 N-terminal kinase domain | binding | 1 µM | 100%
CSc1cccnc1N1CCN(Cc2nc3ccccc3[nH]2)CC1 | RPS6KA5 C-terminal kinase domain | cell-free assay | 1 µM | 100%
Nc1ncc2c(n1)-c1c([nH]c3ccc(C#CC4CC4)cc13)CCCC2 | RPS6KA5 C-terminal kinase domain | binding | 1 µM | 100%
O=C(c1ccc(Nc2ncc(Cl)c(-c3cc4ccccc4s3)n2)cc1)N1CCC(N2CCCC2)CC1 | RPS6KA5 C-terminal kinase domain | binding | 1 µM | 54%
COc1ncc2cc3ccccc3nc2c1C#N | RPS6KA5 C-terminal kinase domain | cell-free assay | 5 µM | 88%
COc1cnc(Nc2cccc(S(N)(=O)=O)c2)nc1N1CCN(c2ccccc2)C(=O)C1 | RPS6KA5 N-terminal kinase domain | binding | 1 µM | 99%
N[C@H]1CCN(c2nccc(-c3cnn4ncccc34)n2)C1 | RPS6KA5 N-terminal kinase domain | binding | 1 µM | 100%
O=C(Nc1c[nH]nc1C(=O)NC1CCNCC1)c1cc(F)cc(F)c1 | RPS6KA5 C-terminal kinase domain | binding | 1 µM | 100%

SMILES | target | test | conditions | remaining binding
O=C(NCCCN1CCOCC1)c1ccc(Nc2nccc(-c3cc4ccccc4s3)n2)cc1 | RPS6KA5 C-terminal kinase domain | binding | 1 µM | 100%
Cc1cnn2ncc(-c3ccnc(N(C)C)n3)c2c1 | RPS6KA5 N-terminal kinase domain | binding | 1 µM | 100%
NS(=O)(=O)c1cc(NC(=O)C2(c3ccccc3Cl)CC2)ccc1Oc1cccc(Cl)c1 | RPS6KA5 N-terminal kinase domain | cell-free assay | 1 µM | 100%
CN(C)c1ncc(F)c(-c2cnn3ncccc23)n1 | RPS6KA5 N-terminal kinase domain | binding | 1 µM | 98%
O=C(c1ccc(Nc2ncc(Cl)c(-c3ccc(Cl)s3)n2)cc1)N1CCC(N2CCCC2)CC1 | RPS6KA5 C-terminal kinase domain | binding | 1 µM | 48%
COc1ccnn2ncc(-c3ccnc(N(C)C)n3)c12 | RPS6KA5 C-terminal kinase domain | binding | 1 µM | 100%
O=C(c1ccc(Nc2nccc(-c3cc4ccccc4s3)n2)cc1)N1CCC(N2CCCC2)CC1 | RPS6KA5 C-terminal kinase domain | binding | 1 µM | 86%
c1ccc(N2CCN(Cc3nc4ccccc4[nH]3)CC2)nc1 | RPS6KA5 C-terminal kinase domain | binding | 1 µM | 100%
CN(CCCC(F)(F)F)c1nccc(-c2cnn3ncccc23)n1 | RPS6KA5 C-terminal kinase domain | binding | 1 µM | 100%
C[C@H](c1ccnc(Nc2nc3ccc(-c4cc(N(C)C)ncn4)cc3[nH]2)c1)N1CCN(C(=O)CC(F)(F)F)CC1 | RPS6KA5 C-terminal kinase domain | cell-free assay | 0.1 µM | 61%
C[C@@H](c1ccc(-n2cnc3c(N)ncnc32)cc1)N1CCc2nn(C)c(Cc3ccccc3)c2C1=O | RPS6KA5 C-terminal kinase domain | binding | 0.1 µM | 92%
F[C@@H]1CCN(c2nccc(-c3cnn4ncccc34)n2)C1 | RPS6KA5 C-terminal kinase domain | binding | 1 µM | 73%
COc1ccc2c(c1)O[C@@H](c1ccc(OC)c(OC)c1)C[C@H]2NC(=O)C1(c2ccc3c(c2)OC(F)(F)O3)CC1 | RPS6KA5 C-terminal kinase domain | cell-free assay | 1 µM | 100%
CNC(=O)[C@@H]1CC[C@@H](n2c(-c3ccc4cnccc4c3)nc3ccc(C(=O)NCc4cccc(C(N)=O)c4)cc32)C1 | RPS6KA5 C-terminal kinase domain | binding | 1 µM | 100%
CN(C)C(=O)Cn1cc(-c2nc([C@@](C)(c3ccc(-c4cnc(N)nc4)cc3)C3CC3)no2)cn1 | RPS6KA5 C-terminal kinase domain | cell-free assay | 1 µM | 92%
COc1cnc(Nc2cccc(S(N)(=O)=O)c2)nc1N1CCN(c2ccccc2)CC1 | RPS6KA5 N-terminal kinase domain | binding | 1 µM | 92%
